Active and inactive are the calls of the source. The rule behind the calls is not given here.
Key:
Mus musculus [1] = experiment: Anticonvulsant activity in Swiss albino mouse assessed as reduction in clonic seizures at 300 mg/kg, ip after 4 hrs by subcutaneous pentylenetetrazole seizure test; assay type: functional, organism-based; design: dose 300 mg/kg
Summary of the method: (§1)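 Adult male Swiss albino mice; test agents given i.p. at 30, 100 and 300 mg/kg, with animals examined 0.5 h and 4.0 h after injection. Value is the minimal dose protecting half or more of the mice; a dash means no activity at 300 mg/kg.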

Mus musculus [2] = experiment: Anticonvulsant activity in intraperitoneally dosed Swiss albino mouse assessed as reduction in electrical stimulus-induced seizures after 0.5 hrs by maximal electroshock seizure test; assay type: functional; summary of the method: as §1
Mus musculus [3] = experiment: Anticonvulsant activity in Swiss albino mouse assessed as reduction in clonic seizures at 300 mg/kg, ip after 0.5 hrs by subcutaneous pentylenetetrazole seizure test; assay type: functional, organism-based; design: dose 300 mg/kg; summary of the method: as §1
Mus musculus [4] = experiment: Anticonvulsant activity in intraperitoneally dosed Swiss albino mouse assessed as reduction in electrical stimulus-induced seizures after 4 hrs by maximal electroshock seizure test; assay type: functional; summary of the method: as §1
[5] = Neurological toxicity in intraperitoneally dosed Swiss albino mouse assessed as motor impairment after 4 hrs by rotarod test; assay type: organism-based; settings: in vivo, ip, read-out: MTD50
[6] = Neurological toxicity in intraperitoneally dosed Swiss albino mouse assessed as motor impairment after 0.5 hrs by rotarod test; assay type: organism-based; settings: in vivo, ip, read-out: MTD50
Mus musculus [7] = experiment: Toxicity in Swiss albino mouse assessed as induction of death following tonic extension at 300 mg/kg, ip after 4 hrs during maximal electroshock seizure test; assay type: organism-based; design: dose 300 mg/kg, route intraperitoneal; settings: in vivo
Mus musculus [8] = experiment: Anticonvulsant activity in intraperitoneally dosed Swiss albino mouse assessed as reduction in clonic seizures after 4 hrs by subcutaneous pentylenetetrazole seizure test; assay type: functional; summary of the method: as §1
Mus musculus [9] = experiment: Anticonvulsant activity in Swiss albino mouse assessed as reduction in electrical stimulus-induced seizures at 300 mg/kg, ip after 0.5 hrs by maximal electroshock seizure test; assay type: functional, organism-based; design: dose 300 mg/kg; summary of the method: as §1
Mus musculus [10] = experiment: Neurological toxicity in Swiss albino mouse assessed as motor impairment at 300 mg/kg, ip after 4 hrs by rotarod test; assay type: organism-based; design: dose 300 mg/kg, route intraperitoneal; settings: in vivo
Summary of the method: (§2)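 Adult male Swiss albino mice dosed i.p. at 30, 100 and 300 mg/kg, examined at 0.5 h and 4.0 h. Neurotoxicity is scored as failure to hold onto the rotating rod, with three successive trials. Value is the minimal dose active in half or more of the mice.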

Mus musculus [11] = experiment: Neurological toxicity in Swiss albino mouse assessed as motor impairment at 300 mg/kg, ip after 0.5 hrs by rotarod test; assay type: organism-based; design: dose 300 mg/kg, route intraperitoneal; settings: in vivo; summary of the method: as §2
Mus musculus [12] = experiment: Anticonvulsant activity in Swiss albino mouse assessed as reduction in electrical stimulus-induced seizures at 300 mg/kg, ip after 4 hrs by maximal electroshock seizure test; assay type: functional, organism-based; design: dose 300 mg/kg; summary of the method: as §1
Mus musculus [13] = experiment: Toxicity in Swiss albino mouse assessed as induction of myoclonic jerks at 300 mg/kg, ip after 0.5 hrs during subcutaneous pentylenetetrazole seizure test; assay type: organism-based; design: dose 300 mg/kg
Mus musculus [14] = experiment: Anticonvulsant activity in intraperitoneally dosed Swiss albino mouse assessed as reduction in clonic seizures after 0.5 hrs by subcutaneous pentylenetetrazole seizure test; assay type: functional; summary of the method: as §1
Mus musculus [15] = experiment: (§3) Increase in GSH-Px level in brain of Swiss albino mouse model of pentylenetetrazole-induced kindling related chronic epilepsy at 5 to 30 mg/kg, ip administered daily for 5 weeks followed by injection of 30 mg/kg, ip PTZ on every alternate day till full kindling development; assay type: functional, organism-based
Summary of the method: (§4)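 PTZ-kindled mice (30 mg/kg i.p. on alternate days for 5 weeks) receive i.p. treatment (5, 10, 20, 30 mg/kg) for 35 days. At the end, mice are killed under ether and brains stored at -20 °C for up to 10 h. Readouts are GSH (µg/g wet tissue), MDA (nmol/µg protein), GSH-Px (U/g protein) and NO (µmol/g protein). n = 8 per group (PTZ group n = 6); mean ± SEM, ANOVA with Tukey's test.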

Mus musculus [16] = experiment: (§5) Reduction in nitric oxide level in brain of Swiss albino mouse model of pentylenetetrazole-induced kindling related chronic epilepsy at 10 to 30 mg/kg, ip administered daily for 5 weeks followed by injection of 30 mg/kg, ip PTZ on every alternate day till full kindling development by Griess reagent based assay; assay type: functional, organism-based; summary of the method: as §4
Mus musculus [17] = experiment: as §5, with “5” for “10 to 30”; assay type: functional, organism-based; summary of the method: as §4
Mus musculus [18] = experiment: (§6) Anticonvulsant activity in Swiss albino mouse model of pentylenetetrazole-induced kindling related chronic epilepsy assessed as reduction in seizure severity score by at 10 to 30 mg/kg, ip administered daily for 5 weeks followed by injection of 30 mg/kg, ip PTZ on every alternate day till full kindling development; assay type: functional, organism-based
Summary of the method: (§7)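 Adult male Swiss albino mice are randomised into seven groups (n = 8; n = 9 for PTZ-only). Treatment is i.p. for 35 days. PTZ is given at 30 mg/kg i.p. on alternate days for 5 weeks. Control mice receive saline; phenobarbital 30 mg/kg i.p. is the reference. Seizure score is rated visually each week. Data are mean ± SEM, ANOVA with Tukey's test.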

Mus musculus [19] = experiment: as §6, with “5” for “10 to 30”; assay type: functional, organism-based; summary of the method: as §7
Mus musculus [20] = experiment: Reduction in MDA level in brain of Swiss albino mouse model of pentylenetetrazole-induced kindling related chronic epilepsy at 5 to 30 mg/kg, ip administered daily for 5 weeks followed by injection of 30 mg/kg, ip PTZ on every alternate day till full kindling development by spectrophotometry; assay type: functional, organism-based; summary of the method: as §4
Mus musculus [21] = experiment: as §3, with “GSH” for “GSH-Px”, “development by Ellman's reagent based assay” for “development”; assay type: functional, organism-based; summary of the method: as §4
Mus musculus [22] = experiment: Toxicity in Swiss albino mouse assessed as induction of sedation at 100 mg/kg, ip after 0.5 hrs during maximal electroshock seizure test; assay type: organism-based; design: dose 100 mg/kg, route intraperitoneal; settings: in vivo
Mus musculus [23] = experiment: as §6, with “reduction in incidence and seizure severity” for “reduction in seizure severity”, “by at 30 mg/kg,” for “by at 10 to 30 mg/kg,”; assay type: functional, organism-based
Summary of the method: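 Adult Swiss albino male mice, randomised to seven groups (n = 8; PTZ group n = 9). Test drug given i.p. over 35 days, with PTZ 30 mg/kg i.p. on alternate days for 5 weeks. Seizures scored visually each week. Mean score ± SEM compared by ANOVA with Tukey's test.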

SMILES | Activity (Mus musculus [1]) | MED50 (Mus musculus [2]) | Activity (Mus musculus [3]) | MED50 (Mus musculus [4]) | MED50 (Mus musculus [8]) | Activity (Mus musculus [9]) | Activity (Mus musculus [10]) | Activity (Mus musculus [11]) | MED50 (Mus musculus [14]) | further results
O=C1NC(=O)C(c2ccccc2)(c2ccccc2)N1 [PHENYTOIN] | inactive | 30 mg/kg | inactive | 30 mg/kg |  |  |  |  |  | 
CCOC(=O)Nc1ccc(N2CCN(c3ccncc3)CC2)cc1 | inactive | 100 mg/kg | inactive | 300 mg/kg |  |  |  |  |  | TD50 at 4 h [5]: 100 mg/kg; TD50 at 0.5 h [6]: 300 mg/kg; Activity (Mus musculus [7]): Toxic
CCOC(=O)Nc1ccc(N2CCN(C(c3ccccc3)c3ccccc3)CC2)cc1 |  |  | inactive | 300 mg/kg | 300 mg/kg | inactive | Non-toxic | Non-toxic |  | 
CCOC(=O)Nc1ccc(N2CCN(Cc3ccc4c(c3)OCO4)CC2)cc1 | inactive |  |  |  |  | inactive | Non-toxic | Non-toxic | 300 mg/kg | Activity (Mus musculus [12]): inactive; Activity (Mus musculus [13]): Toxic
CCC1(C)CC(=O)NC1=O (centres undefined) [ETHOSUXIMIDE] |  |  |  |  | 300 mg/kg | inactive | Non-toxic | Non-toxic | 100 mg/kg | Activity (Mus musculus [12]): inactive
CCOC(=O)Nc1ccc(N2CCN(c3ccc(C(C)=O)cc3)CC2)cc1 |  | 30 mg/kg |  | 100 mg/kg | 100 mg/kg |  | Non-toxic | Non-toxic | 100 mg/kg | Activity (Mus musculus [15]): Active; Activity (Mus musculus [16]): Active; Activity (Mus musculus [17]): inactive; Activity (Mus musculus [18]): Active; Activity (Mus musculus [19]): Active; Activity (Mus musculus [20]): Active; Activity (Mus musculus [21]): Active
CCOC(=O)Nc1ccc(N2CCN(c3ccc(Cl)cc3)CC2)cc1 |  | 100 mg/kg |  | 300 mg/kg | 100 mg/kg |  |  |  | 100 mg/kg | Activity (Mus musculus [22]): Toxic
CCOC(=O)Nc1ccc(N2CCN(c3ccc(F)cc3)CC2)cc1 | inactive |  | inactive | 300 mg/kg |  | inactive | Non-toxic | Non-toxic |  | Activity (Mus musculus [12]): inactive
CCOC(=O)Nc1ccc(N2CCN(Cc3ccccc3)CC2)cc1 | inactive | 100 mg/kg | inactive | 100 mg/kg |  |  | Non-toxic | Non-toxic |  | 
CCOC(=O)Nc1ccc(N2CCN(c3ccccn3)CC2)cc1 | inactive | 100 mg/kg | inactive | 100 mg/kg |  |  |  |  |  | TD50 at 4 h [5]: 100 mg/kg; TD50 at 0.5 h [6]: 100 mg/kg
CCOC(=O)Nc1ccc(N2CCN(C(=O)c3ccco3)CC2)cc1 | inactive |  | inactive | 100 mg/kg |  | inactive | Non-toxic | Non-toxic |  | 
CCC1(c2ccccc2)C(=O)NC(=O)NC1=O |  |  |  |  |  |  |  |  |  | Activity (Mus musculus [23]): Active

— ChEMBL document CHEMBL3396946, “Design, synthesis and pharmacological evaluation of N-[4-(4-(alkyl/aryl/heteroaryl)-piperazin-1-yl)-phenyl]-carbamic acid ethyl ester derivatives as novel anticonvulsant agents” (Bioorg Med Chem Lett, 2015)
